≈ marks a conversion by molar mass, not a printed value.
Assays:
[1] = Apparent intrinsic clearance in rat liver microsomes; assay type: ADME, Microsome; details: read-out: CLH
Rattus norvegicus [2] = assay: Oral bioavailability in Wistar-Han rat at 5 mg/kg; assay type: ADME, organism-based; details: in vivo
How it was run: (§1)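 Wistar-Han rats were dosed at 1 mg/kg i.v. and 5 mg/kg p.o.; pharmacokinetic parameters were derived from the plasma profiles.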

Rattus norvegicus [3] = assay: Antidiabetic activity in Wistar-Han rat assessed as reduction in glucagon-induced blood glucose excursion at 1 mg/kg, iv after 11 mins; assay type: functional; design: scale not given: the % may be the effect or the level left
How it was run: (§2)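 Wistar-Han rats received compound or vehicle i.v. at t = 0 (1, 10 or 30 mg/kg), then a 3 µg/kg i.v. glucagon bolus at 15 min. Blood glucose was sampled at 0, 10, 26, 32, 50 and 80 min, and compound plasma levels were measured. n = 6 rats per dose group.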

[4] = Plasma concentration in Wistar-Han rat at 30 mg/kg, iv after 11 mins; assay type: ADME, organism-based; design: dose 30 mg/kg, route intravenous; how it was run: as §2
Rattus norvegicus [5] = assay: Antidiabetic activity in Wistar-Han rat assessed as reduction in glucagon-induced blood glucose excursion at 30 mg/kg, iv after 11 mins; assay type: functional; design: scale not given: the % may be the effect or the level left; how it was run: as §2
[6] = Lipophilicity, log D of the compound in octanol-phosphate buffer at pH 7.4; assay type: physicochemical; details: octanol/phosphate buffer, read-out: logD
How it was run: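 Shake-flask partition between octanol and buffer at pH 7.4.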

Glucagon receptor = Glucagon receptor (Homo sapiens, UniProt P47871); assay: Displacement of [125I]Glucagon-Cex from human GCGR
Sequence of Glucagon receptor (P47871 whole entry): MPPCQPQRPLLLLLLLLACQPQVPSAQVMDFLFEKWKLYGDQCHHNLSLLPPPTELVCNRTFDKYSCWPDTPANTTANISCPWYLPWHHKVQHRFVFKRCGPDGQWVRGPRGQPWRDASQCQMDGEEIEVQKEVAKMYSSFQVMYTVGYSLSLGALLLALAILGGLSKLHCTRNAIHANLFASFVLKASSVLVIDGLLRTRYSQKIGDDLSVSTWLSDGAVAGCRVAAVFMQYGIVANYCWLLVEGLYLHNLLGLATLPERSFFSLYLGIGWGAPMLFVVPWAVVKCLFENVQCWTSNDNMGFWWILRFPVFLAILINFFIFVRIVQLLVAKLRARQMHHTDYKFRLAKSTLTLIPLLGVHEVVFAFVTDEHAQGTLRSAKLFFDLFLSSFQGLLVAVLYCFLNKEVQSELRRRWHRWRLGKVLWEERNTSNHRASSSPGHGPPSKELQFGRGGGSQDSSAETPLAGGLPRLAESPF
How it was run: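 Displacement of [125I]glucagon-Cex from membranes containing the human glucagon receptor, run with 0.2% BSA. Values are geometric means of n ≥ 2 determinations.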

Rattus norvegicus [7] = assay: Volume of distribution at steady state in Wistar-Han rat at 1 mg/kg, iv and 5 mg/kg, po; assay type: ADME, organism-based; details: in vivo; how it was run: as §1
Rattus norvegicus [8] = assay: Antidiabetic activity in Wistar-Han rat assessed as reduction in glucagon-induced blood glucose excursion at 10 mg/kg, iv after 11 mins; assay type: functional; design: scale not given: the % may be the effect or the level left; how it was run: as §2
[9] = Cytotoxicity against human THLE cells after 72 hrs; assay type: cell-based; details: thle
How it was run: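 Transformed human liver epithelial (THLE) cells were exposed to compound for 72 h. Cytotoxicity was read as cellular ATP depletion and reported as the concentration predicted to kill 50% of cells.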

[10] = Permeability across low transporter-containing MDCK2 cells; assay type: ADME, cell-based, Canis lupus familiaris, MDCK-II; details: dog, MDCK; read-out: permeability
[11] = Kinetic solubility of the compound at pH 6.5; assay type: physicochemical; details: buffer, read-out: Kinetic_solubility
[12] = Plasma concentration in Wistar-Han rat at 10 mg/kg, iv after 11 mins; assay type: ADME, organism-based; design: dose 10 mg/kg, route intravenous; how it was run: as §2
[13] = target: Glucagon-like peptide 1 receptor (Homo sapiens, UniProt P43220); assay: Displacement of [125I]GLP-1 from human GLP1R
Sequence of Glucagon-like peptide 1 receptor (P43220 whole entry): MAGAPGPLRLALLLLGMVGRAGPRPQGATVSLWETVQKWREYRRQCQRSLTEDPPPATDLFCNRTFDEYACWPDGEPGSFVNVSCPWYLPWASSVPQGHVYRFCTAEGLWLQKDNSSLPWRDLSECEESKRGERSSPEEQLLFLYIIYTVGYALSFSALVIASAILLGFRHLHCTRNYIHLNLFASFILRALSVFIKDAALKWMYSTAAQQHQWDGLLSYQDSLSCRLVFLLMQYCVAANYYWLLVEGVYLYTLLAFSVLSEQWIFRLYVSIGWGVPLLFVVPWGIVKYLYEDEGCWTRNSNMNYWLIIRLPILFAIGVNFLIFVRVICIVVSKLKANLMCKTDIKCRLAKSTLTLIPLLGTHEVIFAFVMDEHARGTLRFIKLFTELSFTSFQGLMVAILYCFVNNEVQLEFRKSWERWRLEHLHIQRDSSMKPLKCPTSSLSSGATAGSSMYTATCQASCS
How it was run: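 Displacement of [125I]GLP-1 from membranes expressing the human GLP-1 receptor.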

[14] = target: T1, Gastric inhibitory polypeptide receptor (Homo sapiens, UniProt P48546); assay: Displacement of [125I]GIP from human GIPR
T1 sequence (P48546 whole entry): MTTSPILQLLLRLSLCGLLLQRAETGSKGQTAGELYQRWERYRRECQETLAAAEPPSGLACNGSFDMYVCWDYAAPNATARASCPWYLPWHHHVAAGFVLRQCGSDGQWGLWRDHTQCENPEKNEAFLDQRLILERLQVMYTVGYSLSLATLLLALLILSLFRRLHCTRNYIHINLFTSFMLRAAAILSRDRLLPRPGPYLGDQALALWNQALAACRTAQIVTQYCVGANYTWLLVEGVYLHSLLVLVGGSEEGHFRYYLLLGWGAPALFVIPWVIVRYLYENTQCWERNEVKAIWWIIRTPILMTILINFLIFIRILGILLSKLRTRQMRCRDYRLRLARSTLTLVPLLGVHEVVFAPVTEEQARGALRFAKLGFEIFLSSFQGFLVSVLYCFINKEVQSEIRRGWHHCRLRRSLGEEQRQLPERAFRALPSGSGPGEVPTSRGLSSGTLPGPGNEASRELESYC

[15] = Plasma concentration in Wistar-Han rat at 1 mg/kg, iv after 11 mins; assay type: ADME, organism-based; design: dose 1 mg/kg, route intravenous; how it was run: as §2
Rattus norvegicus [16] = assay: Half life in Wistar-Han rat at 1 mg/kg, iv and 5 mg/kg, po; assay type: ADME, organism-based; details: in vivo; how it was run: as §1
[17] = target: Glucagon receptor (Rattus norvegicus) (UniProt P30082); assay: Antagonist activity at rat GCGR assessed as inhibition of glucagon-induced cAMP production

CLint scaled [1]: < 25 mL/min/kg
F (Rattus norvegicus [2]): 2%
concentration at 11 min [4]: 21000 ng/mL
logD [6]: 2.27
Ki (Glucagon receptor): 9 nM
Vdss (Rattus norvegicus [7]): 1.27 L/kg
Papp [10]: 6.34 ×10⁻⁶ cm/s
solubility kinetic [11]: 320 µM (≈ 160 µg/mL)
concentration at 11 min [12]: 2280 ng/mL
Ki [13]: 3340 nM
Ki [14]: 152 nM
concentration at 11 min [15]: 300 ng/mL
t1/2 (Rattus norvegicus [16]): 24 min
SMILES: O=C(O)CCNC(=O)c1ccc(C(Nc2cnn(-c3ccc(C(F)(F)F)cc3)c2)C2CCCC2)cc1 (single isomer, unassigned; (+))
Activity (Rattus norvegicus [3]): 12%
Activity (Rattus norvegicus [5]): 24%
Activity (Rattus norvegicus [8]): 20%
IC50 [9]: 235000 nM
Kb [17]: 2340 nM

Source: ChEMBL document CHEMBL1933020, “A novel series of glucagon receptor antagonists with reduced molecular weight and lipophilicity” (Bioorg Med Chem Lett, 2012)
